The values below come from ChEMBL document CHEMBL4706651, “Peripheral Selective Oxadiazolylphenyl Alanine Derivatives as Tryptophan Hydroxylase 1 Inhibitors for Obesity and Fatty Liver Disease” (J Med Chem, 2021).

Calls of active or inactive are those of the source. The calls are words filed in the database; no cut-off is given here.

Data set [1] concerns the target T1, Tryptophan 5-hydroxylase 1 (Homo sapiens) (UniProt P17752).
T1 sequence (whole entry): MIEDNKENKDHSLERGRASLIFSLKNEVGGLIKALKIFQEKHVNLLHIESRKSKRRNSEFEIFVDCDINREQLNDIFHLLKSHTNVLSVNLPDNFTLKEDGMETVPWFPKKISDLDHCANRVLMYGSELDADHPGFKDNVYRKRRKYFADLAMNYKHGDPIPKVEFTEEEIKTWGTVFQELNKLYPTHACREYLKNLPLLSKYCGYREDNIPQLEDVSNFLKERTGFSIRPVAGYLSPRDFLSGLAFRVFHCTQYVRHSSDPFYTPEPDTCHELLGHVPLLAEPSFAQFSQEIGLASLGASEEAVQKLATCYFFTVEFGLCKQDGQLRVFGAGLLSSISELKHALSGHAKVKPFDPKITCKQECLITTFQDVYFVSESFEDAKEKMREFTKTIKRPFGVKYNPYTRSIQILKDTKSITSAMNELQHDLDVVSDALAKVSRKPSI
In words: Inhibition of Tryptophan hydroxylase 1 (unknown origin) at 1 uM incubated for 4 hrs by fluorescence based assay. The method, boiled down: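 TPH1 activity was measured with a commercial fluorescence kit. Compound in DMSO was mixed with TPH1 enzyme (320 ng/reaction), then reaction solution was added. The plate was sealed, cooled to 4 °C, shaken and incubated 4 h. Quench solution was added, and fluorescence was read at ex 300 nm / em 360 nm.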

In data set [2] the test system is Mus musculus. In words: Anti-obesity activity in C57BL/6J mouse model of diet-induced obesity assessed as reduction in adipose tissues by measuring iWAT at 10 mg/kg, ip dosed daily for 8 weeks. Type of data set: functional, organism-based. The method, boiled down:
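After eight weeks of daily ip dosing at 10 mg/kg with high-fat diet (60% fat calories) in C57BL/6J mice starting at 12 weeks, gross appearance of dissected eWAT, iWAT and BAT was photographed against a 1 cm × 1 cm grid.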

Data set [3] can be described thus: Stability in rat liver microsomes assessed as parent compound remaining level after 30 mins. The data set is classed as ADME, Microsome. Particulars: read-out: Stabilty.
Data set [4] deals with Mus musculus. In words: Anti-obesity activity in C57BL/6J mouse model of diet-induced obesity assessed as increase in heat production at 10 mg/kg, ip dosed daily for 8 weeks by indirect calorimetry. Type of data set: functional, organism-based. A digest of the protocol:
(§1)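 Daily ip dosing of C57BL/6J mice on high-fat diet (60% fat calories), starting at 12 weeks of age, for eight weeks. Mice were housed singly in an eight-chamber open-circuit indirect calorimetry system and monitored for 72 h in the fed state. VO2 and VCO2 were recorded. RER = VCO2/VO2; heat production = (3.185 + 1.232 × RER) × VO2. n = 5/group; means SEM.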

In data set [5] the test system is Mus musculus. In words: Anti-obesity activity in C57BL/6J mouse model of diet-induced obesity assessed as reduction in adipocyte size in iWAT at 10 mg/kg, ip dosed daily for 8 weeks by H and E staining based histological analysis. Type of data set: functional, organism-based. A digest of the protocol: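 C57BL/6J mice, 12 weeks old, given daily ip vehicle or drug during 8 weeks of high-fat diet (60% fat calories). Sacrificed after 6 h fasting. Five-micron paraffin sections of eWAT, iWAT and BAT were deparaffinized and stained with H&E. Crown-like structures, adipocyte size, lipid droplets and multilocular cells were assessed. Scale bar 100 μm.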

The test system of data set [6] is Mus musculus. Briefly: Anti-obesity activity in C57BL/6J mouse model of diet-induced obesity assessed as suppression of 5-HT levels in serum at 10 mg/kg, ip dosed daily for 8 weeks by LC-MS/MS analysis. Type of data set: functional, organism-based. The method, boiled down:
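C57BL/6J mice, 12 weeks old, on high-fat diet (60% fat calories) were dosed daily ip with vehicle or 10 mg/kg for eight weeks. Serum was isolated from cardiac-puncture blood and 5-HT was quantified by LC-MS/MS. n = 5/group; means SEM.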

Data set [7] relates to Mus musculus. In words: Anti-hepatic steatosis activity in C57BL/6J mouse model of diet-induced obesity assessed as reduction in plasma cholesterol level at 10 mg/kg, ip dosed daily for 8 weeks colorimetry. Type of data set: functional, organism-based.
The subject of data set [8] is Mus musculus. Briefly: Anti-obesity activity in C57BL/6J mouse model of diet-induced obesity assessed as increase in VO2 at 10 mg/kg, ip dosed daily for 8 weeks by indirect calorimetry. Type of data set: functional, organism-based. A digest of the protocol: as §1
The nature of data set [9]: Drug level in ICR mouse plasma at 10 mg/kg, ip after 1 hr. The data set is classed as ADME, organism-based. A digest of the protocol:
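Male ICR mice received 10 mg/kg ip in DMSO/PEG400/saline 5:40:55 (v/v/v), 5 mL/kg. At 1 h, heart blood was spun to plasma. Mice were perfused with heparinized saline, and brains were homogenized in 3 volumes PBS. Analyte was quantified by LC-MS/MS. Brain quantification limit 31.3 ng/g. n = 3; mean SD.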

Data set [10] relates to Mus musculus. Briefly: Anti-obesity activity in C57BL/6J mouse model of diet-induced obesity assessed as suppression of fat mass at 10 mg/kg, ip dosed daily for 8 weeks. Type of data set: functional, organism-based. A digest of the protocol: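 High-fat diet (60% fat calories) fed to C57BL/6J mice from 12 weeks old, with daily ip vehicle or drug for 8 weeks. Fat, lean and fluid mass were measured in live mice with a body composition analyzer and expressed as percent. n = 6/group; means SEM.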

Data set [11] concerns Mus musculus. In words: Anti-obesity activity in C57BL/6J mouse model of diet-induced obesity assessed as suppression of body weight gain at 10 mg/kg, ip dosed daily for 8 weeks […]. Type of data set: functional, organism-based.
In data set [12] the test system is Mus musculus. In words: Anti-hepatic steatosis activity in C57BL/6J mouse model of diet-induced obesity assessed as reduction in hepatic triacylglycerol at 10 mg/kg, ip dosed daily for 8 weeks colorimetry. The data set is classed as functional, organism-based.
Data set [13] deals with hERG (KCNH2) (Homo sapiens, UniProt Q12809). In words: Inhibition of human ERG at 10 uM relative to control.
hERG (KCNH2), sequence (Q12809 whole entry): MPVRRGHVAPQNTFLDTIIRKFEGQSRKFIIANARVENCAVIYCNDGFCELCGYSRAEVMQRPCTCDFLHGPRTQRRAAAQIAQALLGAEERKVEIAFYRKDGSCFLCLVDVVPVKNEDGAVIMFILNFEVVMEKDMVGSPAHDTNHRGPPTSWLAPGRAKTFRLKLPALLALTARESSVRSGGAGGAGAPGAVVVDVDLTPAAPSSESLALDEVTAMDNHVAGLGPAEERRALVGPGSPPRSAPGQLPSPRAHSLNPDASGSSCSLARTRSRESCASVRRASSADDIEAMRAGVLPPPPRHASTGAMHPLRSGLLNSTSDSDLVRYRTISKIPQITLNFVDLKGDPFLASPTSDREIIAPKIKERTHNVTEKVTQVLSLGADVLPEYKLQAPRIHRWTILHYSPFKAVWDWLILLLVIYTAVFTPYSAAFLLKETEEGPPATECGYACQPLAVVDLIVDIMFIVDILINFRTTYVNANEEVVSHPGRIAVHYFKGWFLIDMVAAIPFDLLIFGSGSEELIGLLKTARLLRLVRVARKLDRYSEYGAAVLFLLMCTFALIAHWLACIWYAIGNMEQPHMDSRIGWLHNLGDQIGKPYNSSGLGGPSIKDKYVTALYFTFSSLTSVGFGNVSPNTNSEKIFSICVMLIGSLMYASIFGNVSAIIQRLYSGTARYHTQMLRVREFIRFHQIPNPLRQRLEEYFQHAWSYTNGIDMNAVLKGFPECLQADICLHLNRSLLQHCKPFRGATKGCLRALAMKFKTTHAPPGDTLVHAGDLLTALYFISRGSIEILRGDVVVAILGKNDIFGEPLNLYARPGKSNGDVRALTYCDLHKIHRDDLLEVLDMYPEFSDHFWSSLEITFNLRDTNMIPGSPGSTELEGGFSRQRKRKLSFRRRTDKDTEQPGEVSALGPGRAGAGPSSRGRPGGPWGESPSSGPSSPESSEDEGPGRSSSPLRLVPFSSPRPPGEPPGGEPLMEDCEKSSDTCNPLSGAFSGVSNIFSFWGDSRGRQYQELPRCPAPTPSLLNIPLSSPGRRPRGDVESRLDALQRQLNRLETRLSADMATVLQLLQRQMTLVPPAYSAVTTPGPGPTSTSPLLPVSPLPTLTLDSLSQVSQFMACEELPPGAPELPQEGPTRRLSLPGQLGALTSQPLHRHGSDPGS
The subject of data set [14] is Mus musculus. In words: Anti-obesity activity in C57BL/6J mouse model of diet-induced obesity assessed as increase in VCO2 at 10 mg/kg, ip dosed daily for 8 weeks by indirect calorimetry. Type of data set: functional, organism-based. A digest of the protocol: as §1
Data set [15] concerns Mus musculus. In words: Anti-obesity activity in C57BL/6J mouse model of diet-induced obesity assessed as induction of thermogenic activity by measuring increase in Ucp1 mRNA expression in iWAT at 10 mg/kg, ip dosed daily for 8 weeks by RT-PCR analysis. Type of data set: functional, organism-based. The method, boiled down: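 C57BL/6J mice fed a 60% fat-calorie diet from 12 weeks of age, dosed ip daily for eight weeks. For Ucp1 mRNA, total RNA was extracted from BAT or iWAT with TRIzol and analysed by quantitative RT-PCR as relative expression. UCP1 protein was detected by immunohistochemistry on five-micron paraffin sections. n = 5/group.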

`COc1ccc(-c2nc(-c3ccc(C[C@H](N)C(=O)O)cc3)no2)cc1-c1ccc(O)cc1.Cl` gave an inhibition in [1] of 100%. Further, the outcome in [2], in [4], in [5], in data set [6], in [7] and in data set [8] was Active. Moreover, the result in data set [10], in data set [11], in data set [12], in [14] and in data set [15] was Active. In data set [3], the remaining at 0.5 h was determined as 85%. Further, in data set [9], the concentration at 1 h was found to be 3.11 µg/mL. Besides, testing at 10 µM in data set [13] gave an inhibition of 24.3%.

The term inhibition denotes the relative decrease from the control value, in per cent.
